A selection: hits, their analogues and other compounds. The true share with any hit is near 0.86%.
CXCR6 block – inhibitors of human CXCR6 receptor; O00574; CHO-K1 PathHunter CXCR6 beta-arrestin, luminescence; inhibition, % at 20 µM; 360,000 tested, 0.36% active; AID 602244; in the data active = inhibition above about 34%, passing the limit was not always enough;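 note: antagonist mode with CXCL16 agonist at 10 nM final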
CCR6 antag – antagonists of human CCR6 receptor | inhibition, % at 20 µM | 340,000 tested, 0.49% active | P51684 | CHO-K1 CCR6 PathHunter beta-arrestin, luminescence, CCL20-stimulated;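 active = compounds whose inhibition of the agonist-driven luminescence signal at 20 µM reaches about 50%, limit read from the data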;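 note: cells stimulated with CCL20 at 14 nM final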
APJ agonist – APJ receptor agonism; CHO-K1 APJ PathHunter beta-arrestin, luminescence; 0% DMSO wells, 100% apelin; activation, % at 20 µM; 330,000 tested, 0.11% active;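 active = activation more than six SD over the plate average, tested at 20 µM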
Target sequence (P35414 whole entry, looked up): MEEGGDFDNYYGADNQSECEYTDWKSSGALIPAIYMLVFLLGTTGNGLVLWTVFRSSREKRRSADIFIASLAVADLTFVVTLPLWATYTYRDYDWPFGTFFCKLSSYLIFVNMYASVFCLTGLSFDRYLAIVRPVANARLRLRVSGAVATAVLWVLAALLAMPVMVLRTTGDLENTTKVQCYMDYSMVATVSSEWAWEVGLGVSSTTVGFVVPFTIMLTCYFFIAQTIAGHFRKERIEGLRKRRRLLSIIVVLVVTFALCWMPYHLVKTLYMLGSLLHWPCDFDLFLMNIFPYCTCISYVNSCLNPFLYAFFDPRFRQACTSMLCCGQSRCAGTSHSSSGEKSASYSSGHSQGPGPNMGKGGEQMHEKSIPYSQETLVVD
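Assay system: CHO-K1 cells stably expressing ProLink-tagged human APJ and arrestin–beta-gal acceptor. Compound dosing: 20 µM single point, 1% DMSO. Times: 16-18 h seeding, 90 min dark compound exposure, 60 min detection. Detection: beta-gal luminescence. Evaluation: APJ–arrestin association signal. Controls: negative DMSO alone, positive Apelin-13 at 10 nM.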
APJ antagonist – blocks the human apelin receptor APJ. 330,000 tested, 0.32% active. CHO-K1 APJ beta-arrestin complementation, luminescence. P35414. inhibition, % at 20 µM;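 active = inhibition above about 40% at 20 µM, limit read from the data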;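 note: cells challenged with 10 nM apelin-13 agonist together with compound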
DAGLB inh – diacylglycerol lipase beta (human) inhibition; AID 504411; 340,000 tested, 0.059% active; HEK293T DAGLB membrane lysate, EnzChek fluorogenic substrate; inhibition, % at 5.17 µM; Q8NCG7; in the data active = inhibition above about 34%
iPSC survival up – hiPSC single-cell survival enhancement; ATPlite luminescence; 100% = ROCK inhibitor wells, 0% = DMSO; survival enhancement, % at 20 µM; 360,000 tested, 0.044% active; AID 602274; in the data active = survival enhancement above about 18%;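 note: cells exposed to compounds for 16 hours before the ATP read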
APJ ag confirm – confirmation of human APJ apelin receptor agonists. 310 tested, 10% active. activation, % at 20 µM. shares compounds with APJ agonist. AID 2764. CHO-K1 APJ PathHunter beta-arrestin, luminescence;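 active = activation above 40%, taking the highest of four retests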
APJ antag conf – confirmation of human APJ apelin receptor antagonists | shares compounds with APJ antagonist | APJ beta-arrestin recruitment, luminescence, antagonist mode | inhibition, % at 20 µM | 950 tested, 66% active | AID 2766; in the data active = inhibition above about 50%
Hits are given with their value.

Screening COCCNC(=O)c1c(N)n(CCC(C)C)c2nc3ccccc3nc12 returned CXCR6 block inactive, CCR6 antag inactive, APJ agonist inactive, APJ antagonist inactive, DAGLB inh inactive and iPSC survival up inactive.
For NC(N)=N/N=C/c1ccc(N(c2ccccc2)c2ccccc2)cc1 the results were CXCR6 block inactive, CCR6 antag inactive, APJ agonist 40, APJ antagonist inactive, DAGLB inh inactive, iPSC survival up inactive and APJ ag confirm inactive.
For C[C@@H]1CN([C@@H](C)CO)C(=O)CCCn2nncc2CO[C@H]1CN(C)C(=O)Oc1ccccc1 the results were CXCR6 block inactive, DAGLB inh inactive and iPSC survival up inactive.
`O=c1[nH]c(O)c(/C=C2/C=CC(c3cc(Cl)ccc3Cl)=N2)c(=O)[nH]1` gave CXCR6 block inactive, CCR6 antag inactive, APJ agonist 19, APJ antagonist inactive, DAGLB inh inactive, iPSC survival up inactive and APJ ag confirm inactive.
For O=C(N/N=C\C1C(=O)NC(=S)N(c2ccccc2)C1=O)c1ccc(O)cc1 (configuration not stated) the results were CXCR6 block inactive, CCR6 antag 62, APJ agonist inactive, APJ antagonist inactive, DAGLB inh inactive and iPSC survival up inactive.
For COc1cc2cc(C(=O)N3CC(COS(C)(=O)=O)c4ccc(O)cc43)[nH]c2c(OC)c1OC (configuration not stated) the results were CXCR6 block inactive, CCR6 antag inactive, DAGLB inh inactive and iPSC survival up inactive.
Screening O=C1NC(=O)N(c2ccccc2)C(=O)/C1=C/C=C/c1ccco1 returned CXCR6 block inactive, CCR6 antag inactive, APJ agonist inactive, APJ antagonist inactive, DAGLB inh inactive and iPSC survival up inactive.
Screening Cc1cc(OC(C)C(=O)NCc2ccncc2)c2c3c(c(=O)oc2c1)CCC3 (configuration not stated) returned CXCR6 block inactive, CCR6 antag inactive, APJ agonist inactive, APJ antagonist inactive, DAGLB inh inactive and iPSC survival up inactive.
`C/C=C1/C[C@@H](C)[C@](O)(CO)C(=O)OCC2=CCN3CC[C@@H](OC1=O)[C@@H]23` gave CXCR6 block inactive, CCR6 antag inactive, APJ agonist inactive, APJ antagonist inactive, DAGLB inh inactive and iPSC survival up inactive.
COc1ccc2c3c1O[C@H]1C(=O)CC[C@H]4[C@@H](C2)N(C)CC[C@]314 was read as CXCR6 block inactive, CCR6 antag inactive, APJ agonist inactive, APJ antagonist inactive, DAGLB inh inactive and iPSC survival up inactive.
Screening Cc1cc(/C=C2\C(=O)NC(=O)N(c3ccc(Cl)cc3)C2=O)c(C)n1-c1sc2c(c1C#N)CCCC2 returned CXCR6 block inactive, CCR6 antag inactive, APJ agonist inactive, APJ antagonist inactive, DAGLB inh inactive and iPSC survival up inactive.
`C[C@@H]1CN([C@@H](C)CO)C(=O)CCCn2nncc2CO[C@@H]1CN(C)C(=O)Oc1ccccc1` gave CXCR6 block inactive, DAGLB inh inactive and iPSC survival up inactive.
`O=C1C(=O)c2ccccc2-c2ccccc21` gave CXCR6 block inactive, CCR6 antag inactive, APJ agonist 37, APJ antagonist inactive, DAGLB inh inactive, iPSC survival up inactive and APJ ag confirm 42.
For COc1ccc(C(=O)C2CCCN(CCO)C2)c(C)c1 (configuration not stated) the results were CXCR6 block inactive, CCR6 antag inactive, APJ agonist inactive, APJ antagonist 111, DAGLB inh inactive, iPSC survival up inactive and APJ antag conf inactive.
CC(C)CCn1c(N)c(C(=O)NCc2cccs2)c2nc3ccccc3nc21 was read as CXCR6 block inactive, CCR6 antag inactive, APJ agonist inactive, APJ antagonist 55, DAGLB inh inactive, iPSC survival up inactive and APJ antag conf inactive.
Cn1c(O)c(Cc2cccc(Cl)c2Cl)c(=O)n(C)c1=O was read as CXCR6 block inactive, CCR6 antag inactive, APJ agonist inactive, APJ antagonist inactive, DAGLB inh inactive and iPSC survival up inactive.
`C=C(C=O)C[C@@H]1C[C@H](O)C2OC3C[C@]4(C)OC5/C=C\CC6OC7C(CC=CCC6OC5CCCC4OC3CC2O1)OC1CC2OC3CC(=O)OC3C[C@@H](C)C[C@@]2(C)OC1C[C@@H]7C` (some centres not stated) gave CCR6 antag inactive, APJ agonist 21, APJ antagonist inactive and APJ ag confirm inactive.
`CC1=Nc2ccccc2/C1=C/c1c(O)[nH]c(=O)[nH]c1=O` gave CXCR6 block inactive, CCR6 antag inactive, APJ agonist inactive, APJ antagonist inactive, DAGLB inh inactive and iPSC survival up inactive.
`Cc1sc(-n2c(C)cc(C=C3C(=O)NC(=O)NC3=O)c2C)c(C#N)c1C` gave CCR6 antag inactive, APJ agonist 11, APJ antagonist inactive and APJ ag confirm inactive.
CC1(C)C[C@H]2C=C(C=O)[C@]3(C=O)C[C@]3(C)[C@H]2C1 was read as CXCR6 block inactive, CCR6 antag inactive, APJ agonist 31, APJ antagonist inactive, DAGLB inh inactive, iPSC survival up inactive and APJ ag confirm inactive.
`N#Cc1ccc(NC(=O)CN2C(=O)NC3(CCCCCCC3)C2=O)cc1Cl` gave CXCR6 block inactive, CCR6 antag inactive, APJ agonist inactive, APJ antagonist inactive, DAGLB inh inactive and iPSC survival up inactive.
Screening CN(C)c1ccc(/C=C/C=C2/C(=O)NC(=O)N(c3ccccc3)C2=O)cc1 returned CXCR6 block 46, CCR6 antag 66, DAGLB inh inactive and iPSC survival up inactive.
`CCCSc1nc(O)c(CC)c(=O)n1C(C)CC` (configuration not stated) gave CXCR6 block inactive, CCR6 antag inactive, APJ agonist 60, APJ antagonist inactive, DAGLB inh inactive, iPSC survival up inactive and APJ ag confirm 62.
Screening C=C1C(=O)O[C@@H]2C[C@@H](C)[C@@H]3C4OC4C(=O)[C@@]3(C)[C@@H](O)[C@H]12 (some centres not stated) returned CXCR6 block inactive, CCR6 antag inactive, APJ agonist inactive, APJ antagonist 42, DAGLB inh inactive, iPSC survival up inactive and APJ antag conf inactive.
COC(=O)[C@@H]1N=C(c2ccc(OC)cc2)O[C@]12C(=O)N(Cc1ccccc1)c1ccccc12 was read as CXCR6 block inactive and iPSC survival up inactive.

Bioassay records from PubChem BioAssay.
